Reference: ChEMBL document CHEMBL1821615 (J Med Chem, 2011)
Calls of active or inactive are those of the source. The calls are words filed in the database; no cut-off is given here.

Columns and labels:
[1] = target: Sigma non-opioid intracellular receptor 1 (Cavia porcellus, UniProt Q60492); assay: Displacement of [3H]-pentazocine from sigma 1 receptor from guinea pig brain membrane
[2] = Displacement of [3H]-DTG from sigma 2 receptor from rat liver in presence of pantazocine
[3] = system: BXPC-3; assay: Cytotoxicity against human BxPC3 cells during nonproliferating stage assessed as decreased cell death at 100 uM after 18 hrs by crystal violet staining; format: functional, cell-based
Outline: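 BxPC3 cells seeded at increasing densities (1 × 10^5 to 9 × 10^5) 24 h before treatment with 100 µM sigma-2 agonist. After 18 h, washed, fixed in 4% paraformaldehyde 30 min at 37 °C, crystal violet stained 15 min at 37 °C, and imaged by densitometry. Viability given as percent density relative to DMSO-treated cells.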

[4] = Selectivity ratio of IC50 for guinea pig brain sigma 1 receptor to IC50 for rat liver sigma 2 receptor
Outline: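 Sigma-1 binding used (+)-[3H]-pentazocine (34 Ci/mmol); sigma-2 binding used [3H]-DTG (30 Ci/mmol), per the Matsumoto et al. method. IC50 taken from six to nine test concentrations in two or three experiments, each in duplicate.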

[5] = system: BXPC-3; assay: Drug uptake in human BxPC3 cells assessed as decrease drug uptake at 25 nM measured after 60 mins by flow cytometric analysis in presence of caveolin inhibitor Filipin 3; format: ADME, cell-based; settings: bxpc-3, 1 h
Outline: (§1)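 BxPC3 cells pretreated 60 min at 37 °C with phenylarsine oxide (10 µM; clathrin route) or Filipin III (5 µg/mL; caveolin route), or DMSO vehicle, then washed and resuspended in medium. Compound added at 25 nM; mean FL1 fluorescence read by flow cytometry in kinetic mode over 60 min, expressed as percent of maximum signal.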

[6] = system: BXPC-3; assay: Drug uptake in human BxPC3 cells assessed as decreased uptake at increasing cell density at 25 nM after 30 min by flow cytometric analysis; format: ADME, cell-based; settings: bxpc-3, 0.5 h
Outline: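 BxPC3 cells seeded at increasing densities to give subconfluent (dividing) through confluent (quiescent) cultures. Next day, cells treated with compound at 25 nM for 30 min at 37 °C, and fluorescence intensity measured by flow cytometry.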

[7] = system: BXPC-3; assay: Cellular uptake in human BxPC3 cells assessed as decrease drug uptake at 25 nM measured after 60 mins by flow cytometric analysis in presence of clathrin inhibitor phenylarsine oxide; format: ADME, cell-based; settings: bxpc-3, 1 h; outline: as §1

Sigma non-opioid intracellular receptor 1, sequence (Q60492 whole entry): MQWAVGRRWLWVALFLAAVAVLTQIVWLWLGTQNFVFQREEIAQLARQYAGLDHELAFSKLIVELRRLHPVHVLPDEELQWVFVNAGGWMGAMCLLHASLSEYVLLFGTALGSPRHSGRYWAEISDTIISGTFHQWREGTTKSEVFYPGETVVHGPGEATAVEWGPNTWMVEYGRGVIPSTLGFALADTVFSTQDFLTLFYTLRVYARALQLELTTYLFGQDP

| Compound | Ki [1] | Ki [2] | Activity [3] | Ratio Ki [4] | Drug uptake [5] | Drug uptake [6] | Drug uptake [7] |
| --- | --- | --- | --- | --- | --- | --- | --- |
| COc1cccc2c1CCCC2CCCN1CCN(C2CCN(CCCCCCNc3ccc([N+](=O)[O-])c4nonc34)CC2)CC1 (stereo not given) | 2570 nM | 1720 nM |  |  |  |  |  |
| COc1cccc2c1CCCC2CCCN1CCN(C2CCN(CCCCCCNS(=O)(=O)c3cccc4c(N(C)C)cccc34)CC2)CC1 (stereo not given) | > 5000 nM | 5020 nM |  |  |  |  |  |
| Fc1cccc(F)c1[C@H]1CC[C@@H](N2CCN(C3CCCCC3)CC2)CC1 |  |  | inactive |  |  |  |  |
| O=[N+]([O-])c1ccc(NCCOCCOc2cccc3c2CCCC3CCCN2CCN(C3CCCCC3)CC2)c2nonc12 (stereo not given) | 96.2 nM | 39.3 nM |  | 2.5 |  |  |  |
| CN(C)c1cccc2c(S(=O)(=O)NCCCCCCOc3cccc4c3CCCC4CCCN3CCN(C4CCCCC4)CC3)cccc12 (stereo not given) | 9.08 nM | 20.8 nM |  |  |  |  |  |
| COc1cccc2c1CCCC2CCCN1CCN(C2CCCCC2)CC1 (stereo not given) |  | 0.68 nM | inactive |  |  |  |  |
| O=[N+]([O-])c1ccc(NCCCCCCOc2cccc3c2CCCC3CCCN2CCN(C3CCCCC3)CC2)c2nonc12 (stereo not given) | 78.7 nM | 10.8 nM |  | 8 | 50% | Not Active | 69% |
| CN(C)c1cccc2c(S(=O)(=O)NCCOCCOc3cccc4c3CCCC4CCCN3CCN(C4CCCCC4)CC3)cccc12 (stereo not given) | 19.8 nM | 25.7 nM |  |  |  |  |  |
